From PMC5766324 (Pain, 2015)
Where a SMILES comes first, the peptide text is derived from it. The star is where a group is joined. Myristoyl = CCCCCCCCCCCCCC(=O)*

Experiments:
[1] = cited from earlier work
[2] = system: Ca2+ currents in sensory neurons; conditions: cited from earlier work
[3] = i.c.v. dosing; previous studies; cited from earlier work
CRMP2 phosphorylation = assay: Western blot of phospho-CRMP2 in peptide-treated DRG; type: cell-based, rat; conditions: 20 μM peptide, 2 hours, n = 3–6 wells
CaV2.2 = assay: Immunocytochemistry, confocal colocalization of CaV2.2 and CRMP2 in DRG; type: cell-based, rat; conditions: 20 μM peptide
Outline: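 DRG cultures were grown on poly-D-lysine coverslips in DMEM/F12 with 10% FBS, 5-FDU and uridine at 37°C, 5% CO2. Cells were exposed to vehicle or 20 μM peptide for 5 min, 20 min, 2 h or 48 h, then fixed (4% paraformaldehyde/4% sucrose, 20 min), permeabilized (0.1% Triton X-100) and blocked (3% BSA). Anti-CaV2.2 and anti-CRMP2 were applied overnight at 4°C. Confocal images were background-subtracted, and Pearson and Manders coefficients were computed from raw data.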

[4] = system: small-diameter DRG neurons; assay: Current clamp, excitability of small-diameter DRG neurons; type: cell-based, rat; conditions: step of depolarizing current; n = 4 to 6 cells; P < 0.001
Outline: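 Whole-cell current clamp of acutely dissociated small-diameter DRG neurons at ~23°C. Pipette solution (mM): 140 KCl, 10 NaCl, 1 MgCl2, 1 EGTA, 10 HEPES pH 7.2, 1 ATP-Mg. Cells were held at resting potential (−40 to −62 mV). A 1-s depolarizing current step was set to evoke 6–10 APs under control, and APs were counted before and after adding peptide to the bath. Signals were filtered at 5 kHz and […].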

[5] = Paw incision model of postoperative pain; type: in vivo, rat
Outline: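 Male Sprague-Dawley rats received a plantar incision of the left hind paw under isoflurane. After 24 h of recovery, peptide or vehicle was given spinally. Thermal withdrawal latency (lift or lick; 30-s cutoff) and tactile withdrawal thresholds were measured every 15 min for the first hour, then every 30 min for 4 h.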

[6] = Carrageenan-induced thermal hypersensitivity; type: in vivo, rat; conditions: 20 μg/5 μL i.t., 3 hours after carrageenan; tat-CBD3 at 90, 120, 210, 240, 300 minutes; myr-tat-CBD3 at 15, 60, 90, 120, 180 minutes; n = 5–6
CRMP2 = CRMP2 (Homo sapiens, UniProt Q16555); assay: CRMP2 oligomerization, glutaraldehyde cross-linking and silver-stained SDS-PAGE; type: biochemical; conditions: 20 μM peptide, 1 mM glutaraldehyde; n = 3
Outline: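 Bacterially expressed recombinant CRMP2, purified by affinity, anion-exchange and size-exclusion chromatography. About 4.6 μM CRMP2 was preincubated in 100 mM HEPES pH 7.3, 50 mM NaCl, with or without 20 μM peptide, for 15 min at room temperature. Glutaraldehyde (0.1, 1 or 10 mM) was added for 30 min. The reaction was stopped with loading dye and heat, and oligomers were resolved by SDS-PAGE with silver staining.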

[7] = system: Ca2+ currents in sensory neurons; assay: Whole-cell voltage clamp, Ca2+ currents in sensory neurons; type: cell-based, rat
[8] = system: Na+ currents, catecholamine A differentiated cell line; conditions: chronic application, 20 μM overnight; n = 5 to 8 cells
Rotarod performance test = type: in vivo, rat; conditions: 20 μg/5 μL i.t.; cutoff 180 seconds; n = 5 to 6
[9] = biological target: N-type voltage-gated calcium channel (CaV2.2) (rat (endogenous in spinal cord)) (UniProt Q02294); assay: pull-down
Chain of N-type voltage-gated calcium channel (CaV2.2) (rat (endogenous in spinal cord)) (Q02294 whole entry): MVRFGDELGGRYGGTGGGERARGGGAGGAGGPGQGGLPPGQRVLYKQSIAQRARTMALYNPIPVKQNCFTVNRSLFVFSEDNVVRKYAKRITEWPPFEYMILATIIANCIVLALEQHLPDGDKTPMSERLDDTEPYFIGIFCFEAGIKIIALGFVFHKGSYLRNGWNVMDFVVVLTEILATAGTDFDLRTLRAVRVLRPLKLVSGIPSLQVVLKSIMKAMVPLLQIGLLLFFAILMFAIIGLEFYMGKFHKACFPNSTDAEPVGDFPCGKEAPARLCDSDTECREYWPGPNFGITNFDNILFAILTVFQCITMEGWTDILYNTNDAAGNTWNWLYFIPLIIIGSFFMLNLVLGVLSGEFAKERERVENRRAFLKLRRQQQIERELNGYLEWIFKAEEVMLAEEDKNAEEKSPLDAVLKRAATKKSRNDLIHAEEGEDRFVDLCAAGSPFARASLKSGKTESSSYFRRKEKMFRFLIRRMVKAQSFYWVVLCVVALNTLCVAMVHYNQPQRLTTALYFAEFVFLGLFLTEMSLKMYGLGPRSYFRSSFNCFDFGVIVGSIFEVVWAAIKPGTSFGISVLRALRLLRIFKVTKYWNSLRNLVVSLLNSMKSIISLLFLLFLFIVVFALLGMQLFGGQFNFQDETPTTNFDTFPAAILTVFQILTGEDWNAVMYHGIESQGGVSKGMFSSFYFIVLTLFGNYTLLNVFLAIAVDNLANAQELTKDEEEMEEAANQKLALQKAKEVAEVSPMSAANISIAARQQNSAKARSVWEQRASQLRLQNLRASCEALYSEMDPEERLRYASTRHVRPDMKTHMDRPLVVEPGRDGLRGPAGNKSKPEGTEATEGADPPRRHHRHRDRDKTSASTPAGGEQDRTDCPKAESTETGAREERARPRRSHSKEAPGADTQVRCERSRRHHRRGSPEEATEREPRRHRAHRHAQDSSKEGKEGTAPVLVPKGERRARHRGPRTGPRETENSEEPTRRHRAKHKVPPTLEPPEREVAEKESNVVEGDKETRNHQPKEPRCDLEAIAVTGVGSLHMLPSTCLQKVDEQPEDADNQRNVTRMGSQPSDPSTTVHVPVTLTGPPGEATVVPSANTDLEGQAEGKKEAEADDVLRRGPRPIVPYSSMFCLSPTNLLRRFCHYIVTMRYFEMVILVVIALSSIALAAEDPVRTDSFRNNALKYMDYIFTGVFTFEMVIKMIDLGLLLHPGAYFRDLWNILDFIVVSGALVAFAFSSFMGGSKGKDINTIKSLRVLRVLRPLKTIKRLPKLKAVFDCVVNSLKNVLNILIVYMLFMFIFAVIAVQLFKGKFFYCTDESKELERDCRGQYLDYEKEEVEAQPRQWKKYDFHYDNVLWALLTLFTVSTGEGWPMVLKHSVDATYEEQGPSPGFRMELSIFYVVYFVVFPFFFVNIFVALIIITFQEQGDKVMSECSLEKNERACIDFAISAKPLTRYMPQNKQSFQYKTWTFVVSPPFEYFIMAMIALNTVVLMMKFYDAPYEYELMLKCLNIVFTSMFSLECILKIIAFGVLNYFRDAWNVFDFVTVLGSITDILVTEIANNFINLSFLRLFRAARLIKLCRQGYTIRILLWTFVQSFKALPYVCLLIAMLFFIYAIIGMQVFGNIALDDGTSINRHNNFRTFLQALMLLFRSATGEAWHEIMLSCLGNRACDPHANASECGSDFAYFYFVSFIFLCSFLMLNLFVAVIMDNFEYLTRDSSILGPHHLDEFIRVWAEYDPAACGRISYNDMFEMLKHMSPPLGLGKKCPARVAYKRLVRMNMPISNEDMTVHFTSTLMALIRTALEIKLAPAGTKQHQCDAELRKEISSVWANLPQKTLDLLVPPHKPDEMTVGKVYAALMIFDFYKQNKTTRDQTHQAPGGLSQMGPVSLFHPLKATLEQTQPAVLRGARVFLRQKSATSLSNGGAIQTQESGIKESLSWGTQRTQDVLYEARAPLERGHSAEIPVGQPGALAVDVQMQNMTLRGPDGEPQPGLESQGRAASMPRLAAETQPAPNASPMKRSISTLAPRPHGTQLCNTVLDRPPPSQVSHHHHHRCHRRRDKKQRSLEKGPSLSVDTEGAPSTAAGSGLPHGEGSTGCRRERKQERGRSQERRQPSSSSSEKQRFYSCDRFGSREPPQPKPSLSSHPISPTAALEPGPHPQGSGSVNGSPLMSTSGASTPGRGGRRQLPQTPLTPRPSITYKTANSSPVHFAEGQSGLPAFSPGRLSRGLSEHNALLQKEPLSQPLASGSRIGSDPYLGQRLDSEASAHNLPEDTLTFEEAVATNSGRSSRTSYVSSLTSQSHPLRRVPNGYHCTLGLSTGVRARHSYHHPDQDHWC

## NCC1(CC(=O)O)CCCCC1 [gabapentin]
[1]; intrathecal, von Frey on incised paw, 60 minutes after injection
  peak effect, reversal of hypersensitivity: ~ 19%
[2]
  block of CaV2.2 currents after acute treatments: ineffective in blocking currents

## CN1CC[C@]23c4c5ccc(O)c4O[C@H]2[C@@H](O)C=C[C@H]3[C@H]1C5 [morphine]
[3]
  conditioned place preference: positive condition place preference

## CCCCCCCCCCCCCC(=O)NCC(=O)N[C@@H](Cc1ccc(O)cc1)C(=O)NCC(=O)N[C@@H](CCCNC(=N)N)C(=O)N[C@@H](CCCCN)C(=O)N[C@@H](CCCCN)C(=O)N[C@@H](CCCNC(=N)N)C(=O)N[C@@H](CCCNC(=N)N)C(=O)N[C@@H](CCC(N)=O)C(=O)N[C@@H](CCCNC(=N)N)C(=O)N[C@@H](CCCNC(=N)N)C(=O)N[C@@H](CCCNC(=N)N)C(=O)N[C@@H](C)C(=O)N[C@@H](CCCNC(=N)N)C(=O)N[C@@H](CO)C(=O)N[C@@H](CCCNC(=N)N)C(=O)N[C@@H](CC(C)C)C(=O)N[C@@H](C)C(=O)N[C@@H](CCC(=O)O)C(=O)N[C@@H](CC(C)C)C(=O)N[C@@H](CCCNC(=N)N)C(=O)NCC(=O)N[C@H](C(=O)N1CCC[C@H]1C(=O)N[C@@H](CCCNC(=N)N)C(=O)NCC(=O)N[C@@H](CC(C)C)C(=O)O)C(C)C [myr-tat-CBD3] (Myristoyl-GYGRKKRRQRRRARSRLAELRGVPRGL-OH; C-terminus assumed)
CRMP2 phosphorylation
  expression of phosphorylated CRMP2 at sites 522, 509/514, 555: no changes
CaV2.2
  Manders overlap coefficient (MOC), CaV2.2 with CRMP2: 0.65
  Pearson correlation coefficient (PCC), CaV2.2 with CRMP2: 0.60
[4]
  number of action potentials (APs): significantly decreased
[5]; 20 μg/5 μL i.t., 24 hours after incision, n = 5
  time for which maintenance of thermal and tactile hypersensitivity was blocked: at least 4 hours
[5]; at 5 hours after i.t. injection, 20 μg/5 μL
  withdrawal threshold (tactile): ~ 11 g
[5]; spinal administration after surgery
  duration of reversal of thermal hypersensitivity: ~ 4 hours
[6]
  carrageenan-induced thermal hypersensitivity vs vehicle: significantly attenuated
CRMP2
  extent of CRMP2 dimer or tetramer: does not alter
[7]; acute application (5–30 minutes), data not shown
  effect on Ca2+ currents, acute application: unable to inhibit currents
[7]; chronic application (~24 hours), 20 μM overnight, n = 14 to 16 cells
  inhibition of Ca2+ currents: ~ 40%
[7]; chronic application, 20 μM, Boltzmann fits
  activation of Ca2+ currents: no changes
[8]
  effect on Na+ currents: did not affect

## CC(C)C[C@H](NC(=O)CNC(=O)[C@H](CCCNC(=N)N)NC(=O)[C@@H]1CCCN1C(=O)[C@@H](NC(=O)CNC(=O)[C@H](CCCNC(=N)N)NC(=O)[C@H](CC(C)C)NC(=O)[C@H](CCC(=O)O)NC(=O)[C@H](C)NC(=O)[C@H](CC(C)C)NC(=O)[C@H](CCCNC(=N)N)NC(=O)[C@H](CO)NC(=O)[C@H](CCCNC(=N)N)NC(=O)[C@H](C)NC(=O)[C@H](CCCNC(=N)N)NC(=O)[C@H](CCCNC(=N)N)NC(=O)[C@H](CCCNC(=N)N)NC(=O)[C@H](CCC(N)=O)NC(=O)[C@H](CCCNC(=N)N)NC(=O)[C@H](CCCNC(=N)N)NC(=O)[C@H](CCCCN)NC(=O)[C@H](CCCCN)NC(=O)[C@H](CCCNC(=N)N)NC(=O)CNC(=O)[C@@H](N)Cc1ccc(O)cc1)C(C)C)C(=O)O [tat-CBD3] (H-YGRKKRRQRRRARSRLAELRGVPRGL-OH)
Rotarod performance test
  average time on rotarod over the course of 300 minutes: 180 ± 0 s

## myr-tat-CBD3 (peptide)
[9]
  percent inhibition of CaV2.2-CRMP2 binding at 10 μM: > 81%

## ω-conotoxin MVIIA
[1]; in vivo
  duration of reduced thermal hypersensitivity and mechanical allodynia: 2 to 4 h
  time of maximal effect: 2 h
